Reference: ChEMBL document CHEMBL5036380, “New Highly Potent NLRP3 Inhibitors: Furanochalcone Velutone F Analogues” (ACS Med Chem Lett, 2022)
Activity calls are given as the source filed them. The calls are words filed in the database; no cut-off is given here.

Tests used:
[1] = target: NLR family CARD domain-containing protein 4 (Homo sapiens) (UniProt Q9NPP4); assay: Inhibition of NLRC4 inflammasome activation in LPS-induced human THP-1 cells at 1 uM for 40 mins followed by flagellin stimulation for 6 h by ELISA; format: cell-based; conditions: time 400.0 min
[2] = target: T1, Interferon-inducible protein AIM2 (Homo sapiens) (UniProt O14862); assay: Inhibition of AIM2 inflammasome activation in LPS-induced human THP-1 cells at 1 uM for 40 mins followed by […] stimulation for 6 h by ELISA; format: cell-based; conditions: time 400.0 min
T1 sequence (whole entry): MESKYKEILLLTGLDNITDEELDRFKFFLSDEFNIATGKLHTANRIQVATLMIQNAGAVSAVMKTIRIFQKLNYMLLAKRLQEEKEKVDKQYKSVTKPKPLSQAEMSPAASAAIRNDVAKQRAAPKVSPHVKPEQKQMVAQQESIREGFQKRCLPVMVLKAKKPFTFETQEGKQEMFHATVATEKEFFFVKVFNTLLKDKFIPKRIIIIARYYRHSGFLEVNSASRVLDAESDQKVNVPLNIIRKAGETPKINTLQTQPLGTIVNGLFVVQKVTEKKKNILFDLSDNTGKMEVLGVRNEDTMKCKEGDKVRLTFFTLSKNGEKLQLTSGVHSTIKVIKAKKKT

[3] = target: NLR family CARD domain-containing protein 4 (Homo sapiens) (UniProt Q9NPP4); assay: Inhibition of NLRC4 inflammasome activation in LPS-induced human THP-1 cells at 3 to 5uM for 40 mins followed by flagellin stimulation for 6 h by ELISA; format: cell-based
THP-1 [4] = assay: Effect on NLRP3 expression in LPS-stimulated human THP-1 cells preincubated for 40 mins followed by LPS addition and measured after 3 hrs by Western blot analysis; format: functional, cell-based; conditions: time 220.0 min
Outline: (§1)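 THP-1 cells were given compound for 40 min, then primed with LPS for 3 h. Medium supernatant was analysed for TNF-α. Cell extracts were immunoblotted for pro-IL-1β and NLRP3.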

THP-1 [5] = assay: Effect on IL-1beta expression in LPS-stimulated human THP-1 cells preincubated for 40 mins followed by LPS addition and measured after 3 hrs by Western blot analysis; format: functional, cell-based; conditions: time 220.0 min; outline: as §1
[6] = target: NACHT, LRR and PYD domains-containing protein 3 (Homo sapiens) (UniProt Q96P20); assay: Inhibition of NLRP3 in human THP-1cells assessed as increase in thermal stability at 0.5 to 5 uM at 57 deg C measured by cellular thermal shift assay; conditions: dose 0.5-5 µM
[7] = AUC (0 to t) in Sprague-Dawley rat at 90 mg/kg, po measured up to 24 hrs by LC-MS/MS analysis; format: ADME, organism-based; design: route oral, dose 90 mg/kg, time <=24; conditions: in vivo
Outline: (§2)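 Single doses given intravenously (10 mg/kg) or orally (10, 30, 90 mg/kg); plasma levels quantified by LC/MS/MS at multiple time points. Parameters reported as mean values: AUC0–t, CL, Cmax, T1/2, Tmax, and %F based on AUC.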

[8] = Clearance in Sprague-Dawley rat at 10 mg/kg, iv measured up to 24 hrs by LC-MS/MS analysis; format: ADME, organism-based; conditions: in vivo; outline: as §2
[9] = Cmax in Sprague-Dawley rat at 30 mg/kg, po measured up to 24 hrs by LC-MS/MS analysis; format: ADME, organism-based; design: route oral, dose 30 mg/kg, time <=24; conditions: in vivo; outline: as §2
[10] = Cmax in Sprague-Dawley rat at 90 mg/kg, po measured up to 24 hrs by LC-MS/MS analysis; format: ADME, organism-based; design: route oral, dose 90 mg/kg, time <=24; conditions: in vivo; outline: as §2
[11] = Half life in Sprague-Dawley rat at 10 mg/kg, po measured up to 24 hrs by LC-MS/MS analysis; format: ADME, organism-based; conditions: in vivo; outline: as §2
[12] = Half life in Sprague-Dawley rat at 30 mg/kg, po measured up to 24 hrs by LC-MS/MS analysis; format: ADME, organism-based; conditions: in vivo; outline: as §2
[13] = Oral bioavailability in Sprague-Dawley rat at 30 mg/kg measured up to 24 hrs by LC-MS/MS analysis; format: ADME, organism-based; conditions: in vivo; outline: as §2
THP-1 [14] = assay: Antiinflammatory activity in human THP-1 cells assessed as inhibition of LPS-induced IL-1beta secretion in LPS stimulation for 3 hrs followed by pretreatment at 2uM for 40 min before induced with nigericin for 40 min measured by ELISA; format: functional; conditions: THP-1, 1.333 h, time 80 min
Outline: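 THP-1 cells (2 × 10^5 cells/mL) differentiated with PMA (100 ng/mL) for 24 h. Next day, primed with LPS (1 μg/mL) for 3 h, then compound for 40 min, then nigericin (10 μM) for 40 min. IL-1β in supernatant measured by ELISA; % inhibition as mean ± SD of three independent experiments. The single-concentration screen used 2 μM.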

Spleen = assay: Downregulation of IL-1beta level in spleen of LPS treated C57BL/6J mouse at 10 mg/kg, iv measured after 6 hrs by ELISA

Sequence of NLR family CARD domain-containing protein 4 (Homo sapiens) (Q9NPP4 whole entry, the tested form may be a part): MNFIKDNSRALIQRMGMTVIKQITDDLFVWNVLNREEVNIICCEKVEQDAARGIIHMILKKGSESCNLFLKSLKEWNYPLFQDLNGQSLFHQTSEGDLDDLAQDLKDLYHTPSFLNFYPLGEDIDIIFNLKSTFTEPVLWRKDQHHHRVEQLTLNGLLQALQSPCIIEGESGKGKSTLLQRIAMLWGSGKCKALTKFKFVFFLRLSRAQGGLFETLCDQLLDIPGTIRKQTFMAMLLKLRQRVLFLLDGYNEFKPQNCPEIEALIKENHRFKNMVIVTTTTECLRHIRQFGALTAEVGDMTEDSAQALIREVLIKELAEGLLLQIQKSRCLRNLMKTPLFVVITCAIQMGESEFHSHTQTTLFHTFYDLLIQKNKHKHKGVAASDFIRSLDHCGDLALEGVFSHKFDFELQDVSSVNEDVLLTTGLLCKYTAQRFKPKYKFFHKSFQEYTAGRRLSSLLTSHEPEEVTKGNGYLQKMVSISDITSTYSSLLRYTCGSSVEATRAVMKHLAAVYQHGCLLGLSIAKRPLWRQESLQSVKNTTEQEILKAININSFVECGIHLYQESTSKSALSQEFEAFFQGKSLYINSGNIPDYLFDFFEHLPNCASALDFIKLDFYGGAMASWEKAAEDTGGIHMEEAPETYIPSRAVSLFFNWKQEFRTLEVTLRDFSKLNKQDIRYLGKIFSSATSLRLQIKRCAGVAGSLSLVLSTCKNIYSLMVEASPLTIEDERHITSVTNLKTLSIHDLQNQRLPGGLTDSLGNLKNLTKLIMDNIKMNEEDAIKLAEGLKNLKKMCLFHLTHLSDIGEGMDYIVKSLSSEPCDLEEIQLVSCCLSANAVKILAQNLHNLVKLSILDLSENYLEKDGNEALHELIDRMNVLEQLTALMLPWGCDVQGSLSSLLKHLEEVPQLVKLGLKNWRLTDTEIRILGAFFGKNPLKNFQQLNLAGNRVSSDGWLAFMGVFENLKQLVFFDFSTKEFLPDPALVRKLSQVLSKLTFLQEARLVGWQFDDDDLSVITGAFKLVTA
Sequence of NACHT, LRR and PYD domains-containing protein 3 (Homo sapiens) (Q96P20 whole entry, the tested form may be a part): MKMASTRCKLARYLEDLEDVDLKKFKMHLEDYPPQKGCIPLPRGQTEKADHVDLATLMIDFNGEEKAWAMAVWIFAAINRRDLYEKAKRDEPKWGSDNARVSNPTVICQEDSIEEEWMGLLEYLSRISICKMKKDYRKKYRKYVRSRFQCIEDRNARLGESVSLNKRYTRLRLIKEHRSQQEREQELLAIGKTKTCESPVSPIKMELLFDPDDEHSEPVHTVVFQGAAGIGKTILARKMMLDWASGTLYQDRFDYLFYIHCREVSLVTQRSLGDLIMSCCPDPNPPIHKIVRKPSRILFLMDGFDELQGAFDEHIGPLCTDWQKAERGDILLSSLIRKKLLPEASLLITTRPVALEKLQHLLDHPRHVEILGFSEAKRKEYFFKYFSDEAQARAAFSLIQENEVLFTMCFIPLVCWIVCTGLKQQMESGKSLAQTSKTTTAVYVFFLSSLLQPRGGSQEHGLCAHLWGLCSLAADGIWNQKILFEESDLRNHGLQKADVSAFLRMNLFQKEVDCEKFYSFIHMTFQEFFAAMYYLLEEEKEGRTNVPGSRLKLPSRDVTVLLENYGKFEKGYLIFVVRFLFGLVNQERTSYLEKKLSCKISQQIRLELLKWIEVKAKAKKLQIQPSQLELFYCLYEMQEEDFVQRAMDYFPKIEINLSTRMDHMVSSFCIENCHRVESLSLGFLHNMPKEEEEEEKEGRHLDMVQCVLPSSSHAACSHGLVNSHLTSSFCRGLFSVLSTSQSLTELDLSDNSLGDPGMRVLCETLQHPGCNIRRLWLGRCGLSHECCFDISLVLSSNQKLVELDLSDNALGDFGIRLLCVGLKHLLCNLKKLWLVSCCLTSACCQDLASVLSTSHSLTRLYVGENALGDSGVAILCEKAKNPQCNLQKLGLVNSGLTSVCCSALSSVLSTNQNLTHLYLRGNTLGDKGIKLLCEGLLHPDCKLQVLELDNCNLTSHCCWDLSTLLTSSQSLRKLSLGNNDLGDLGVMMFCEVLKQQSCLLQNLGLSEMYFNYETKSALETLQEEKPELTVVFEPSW

In the case of `COc1cc(/C=C/C(=O)c2ccc(F)cc2)c(OC)cc1Br`, the inhibition [1] is reported as “inactive”, the inhibition [2] is reported as “inactive” and the inhibition [3] is reported as “Dose-Dependent Effect”. For the same molecule, the Activity (THP-1 [4]) was “inactive”, the Activity (THP-1 [5]) was “inactive” and the inhibition [6] was “Dose-Dependent Effect”. For the same molecule, the AUC(0-t) at 24 h [7] was 23.5 ng·h/mL, the CL [8] was 2229.2 mL/min/kg and the Cmax [9] was 16.4 ng/mL. The Cmax [10] was 13.6 ng/mL, the half-life [11] was 7.43 h and the half-life [12] was 7.92 h. The bioavailability [13] was 4.99%, the inhibition at 2 µM (THP-1 [14]) was 108% and the Activity (Spleen) was “Active”.
